Experimental data of several laboratories.
pIC50: −log10 of the molar value. Converted amounts (≈) assume the structure as drawn.
Organism: Mycobacterium tuberculosis
Effect on: microbial growth

Compound	test	test system	setting	measurement	value
Cc1cc2nc(C(=O)N(C)C)cc(-c3ccccc3Cl)c2c(C)c1-c1ccncc1		H37RV		MIC90	20 µM (≈ 8.32 µg/mL)
CO[C@H]1/C=C/O[C@@]2(C)Oc3c(C)c(O)c4c(O)c(c(/C=N/N5CCN(C)CC5)c(O)c4c3C2=O)NC(=O)/C(C)=C\C=C\[C@H](C)[C@H](O)[C@@H](C)[C@@H](O)[C@@H](C)[C@H](OC(C)=O)[C@@H]1C	resazurin	ATCC27294 H37RV	7 days	MIC	0.06 µg/mL
Nc1nc(-c2cccc(-c3ccccc3)c2)nc2c1ncn2[C@@H]1O[C@H](COS(=O)(=O)NC(=O)c2ccccc2O)[C@@H](O)[C@H]1O		H37RV	pH 6.6	MIC99	25 to 50 µM
CCOC(=O)c1c(NC(=O)c2c(F)c(F)c(F)c(F)c2F)sc2c1CCN(CC)C2	resazurin	H37RV		pIC50	6.19
Cc1cccc(C)c1-c1ccnc2cc(C)c(-c3ccc(CN4CCOCC4)cc3)c(C)c12		H37RV		MIC90	5 µM (≈ 2.18 µg/mL)
[H]/N=C(/N)N[C@H]1[C@H](O)[C@@H](O)[C@H](O[C@@H]2O[C@@H](C)[C@](O)(C=O)[C@H]2O[C@@H]2O[C@@H](CO)[C@H](O)[C@@H](O)[C@@H]2NC)[C@@H](N/C(N)=N\[H])[C@@H]1O	disc diffusion	ATCC25177	5 µg/disc, 12 days	inhibition zone	30 mm
CCOC(=O)c1c(NC(=O)c2c(F)c(F)c(F)c(F)c2F)sc2c1CCN(C(=O)OC(C)(C)C)C2	resazurin	H37RV		MIC	< 100 µM
CC(=O)[C@]1(O)Cc2c(O)c3c(c(O)c2[C@@H](O[C@H]2C[C@H](N)[C@H](O)[C@H](C)O2)C1)C(=O)c1ccccc1C3=O	resazurin	H37RV		MIC	80 µM
CCCCOC(=O)Nc1cc2nc(C3CCCCC3)[nH]c2cc1N1CCCC1	resazurin	H37RV		MIC99	0.39 µg/mL
COc1cccc2c1C(=O)c1c(O)c3c(c(O)c1C2=O)C[C@@](O)(C(C)=O)C[C@@H]3O[C@H]1C[C@H](N)[C@H](O)[C@H](C)O1	resazurin	H37RV		MIC	1.25 µM
Nc1sc2c(c1C(=O)NC13CC4CC(CC(C4)C1)C3)CCCC2	resazurin	H37RV		MIC	> 300 µM
Cc1cc2nc(C(=O)O)cc(-c3ccccc3Cl)c2c(C)c1-c1ccncc1		H37RV		MIC90	80 µM (≈ 31.1 µg/mL)
Nc1sc2c(c1C(=O)O)CCN(C(=O)OCc1ccccc1)C2	resazurin	H37RV		MIC	> 300 µM
O=C(Nc1cc2nc(C3CCCCC3)[nH]c2cc1N1CCCC1)OCc1ccccc1	resazurin	H37RV		MIC99	1.56 µg/mL
Nc1nc(-c2ccc(-c3ccccc3)cc2)nc2c1ncn2[C@@H]1O[C@H](COS(=O)(=O)NC(=O)c2ccccc2O)[C@@H](O)[C@H]1O		H37RV	pH 6.6	MIC99	25 to 50 µM
